Reference: ChEMBL document CHEMBL4842314, “Synthesis and SAR evaluation of coumarin derivatives as potent cannabinoid receptor agonists” (Eur J Med Chem, 2021)

Tests used:
Cannabinoid receptor 1 [1] = biological target: T1, Cannabinoid receptor 1 (Homo sapiens, UniProt P21554); assay: Displacement of [3H]-CP55940 from human recombinant CB1 receptor expressed in CHO-K1 cell membrane measured after 3 hrs by scintillation spectrometry; type: cell membranes
Cannabinoid receptor 2 [2] = biological target: T2, Cannabinoid receptor 2 (Homo sapiens, UniProt P34972); assay: Agonist activity at human recombinant CB2 receptor expressed in CHO-K1 cell membrane assessed as increase in GTPgammaS binding at 1 uM pretreated for 30 mins followed by [35S]GTPgammaS addition for 90 mins by [35S]GTP-gammaS binding assay relative to CP55940; type: functional, cell membranes; conditions: time 120.0 min
T2 sequence (P34972 whole entry): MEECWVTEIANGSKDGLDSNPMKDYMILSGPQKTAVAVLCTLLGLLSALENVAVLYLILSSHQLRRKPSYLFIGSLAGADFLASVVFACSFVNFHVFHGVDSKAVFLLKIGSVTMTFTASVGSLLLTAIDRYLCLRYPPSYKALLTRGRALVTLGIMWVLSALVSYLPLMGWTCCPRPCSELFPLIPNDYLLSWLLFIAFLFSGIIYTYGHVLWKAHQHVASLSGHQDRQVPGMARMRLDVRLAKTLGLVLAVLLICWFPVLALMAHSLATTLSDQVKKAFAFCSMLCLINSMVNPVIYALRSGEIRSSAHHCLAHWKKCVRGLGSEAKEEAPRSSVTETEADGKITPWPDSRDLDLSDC
Summary of the method: (§1)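 Membranes (5 μg) from PathHunter CHOK1 cells stably expressing hCB1 or hCB2 pre-incubated 30 min at room temperature with test ligand at 1 μM final, 1 μM GDP and 5 μg saponin in Tris-HCl pH 7.4, MgCl2, NaCl, EDTA, BSA, DTT. [35S]GTPγS (0.3 nM final) was then added for 90 min at 25 °C. Filtration on GF/B. Emax given relative to CP55,940 (100%), two experiments in duplicate.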

Homo sapiens = species: Homo sapiens; assay: Selectivity ratio of Ki for human recombinant CB2 receptor expressed in CHO-K1 cell membrane to Ki for human recombinant CB1 receptor expressed in CHO-K1 cell membrane; type: cell-based
Cannabinoid receptor 2 [3] = biological target: T2, Cannabinoid receptor 2; assay: Displacement of [3H]-CP55940 from human recombinant CB2 receptor expressed in CHO-K1 cell membrane measured after 3 hrs by scintillation spectrometry; type: cell membranes; conditions: read-out: Ki
Cannabinoid receptor 1 [4] = biological target: T1, Cannabinoid receptor 1; assay: Displacement of [3H]-CP55940 from human recombinant CB1 receptor expressed in CHO-K1 cell membrane at 1 uM measured after 3 hrs by scintillation spectrometry; type: cell membranes; conditions: filed as agonist
Cannabinoid receptor 2 [5] = biological target: T2, Cannabinoid receptor 2; assay: Displacement of [3H]-CP55940 from human recombinant CB2 receptor expressed in CHO-K1 cell membrane at 1 uM measured after 3 hrs by scintillation spectrometry; type: cell membranes; conditions: filed as agonist
Cannabinoid receptor 1 [6] = biological target: T1, Cannabinoid receptor 1; assay: Agonist activity at human recombinant CB1 receptor expressed in CHO-K1 cell membrane assessed as increase in GTPgammaS binding pretreated for 30 mins followed by [35S]GTPgammaS addition for 90 mins by [35S]GTP-gammaS binding assay; type: functional, cell membranes
Summary of the method: (§2)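 Concentration-response [35S]GTPγS binding on 5 μg hCB1 or hCB2 CHOK1 membranes. Ligand, 1 μM GDP and saponin pre-incubated 30 min at room temperature, then 0.3 nM [35S]GTPγS added for 90 min at 25 °C. Filtration read-out. Three experiments in duplicate.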

Cannabinoid receptor 2 [7] = biological target: T2, Cannabinoid receptor 2; assay: Agonist activity at human recombinant CB2 receptor expressed in CHO-K1 cell membrane assessed as increase in GTPgammaS binding pretreated for 30 mins followed by [35S]GTPgammaS addition for 90 mins by [35S]GTP-gammaS binding assay; type: functional, cell membranes; summary of the method: as §2
Cannabinoid receptor 1 [8] = biological target: T1, Cannabinoid receptor 1; assay: Agonist activity at human recombinant CB1 receptor expressed in CHO-K1 cell membrane assessed as increase in GTPgammaS binding at 1 uM pretreated for 30 mins followed by [35S]GTPgammaS addition for 90 mins by [35S]GTP-gammaS binding assay relative to CP55940; type: functional, cell membranes; conditions: filed as agonist, time 120.0 min; summary of the method: as §1

T1 sequence (P21554 whole entry): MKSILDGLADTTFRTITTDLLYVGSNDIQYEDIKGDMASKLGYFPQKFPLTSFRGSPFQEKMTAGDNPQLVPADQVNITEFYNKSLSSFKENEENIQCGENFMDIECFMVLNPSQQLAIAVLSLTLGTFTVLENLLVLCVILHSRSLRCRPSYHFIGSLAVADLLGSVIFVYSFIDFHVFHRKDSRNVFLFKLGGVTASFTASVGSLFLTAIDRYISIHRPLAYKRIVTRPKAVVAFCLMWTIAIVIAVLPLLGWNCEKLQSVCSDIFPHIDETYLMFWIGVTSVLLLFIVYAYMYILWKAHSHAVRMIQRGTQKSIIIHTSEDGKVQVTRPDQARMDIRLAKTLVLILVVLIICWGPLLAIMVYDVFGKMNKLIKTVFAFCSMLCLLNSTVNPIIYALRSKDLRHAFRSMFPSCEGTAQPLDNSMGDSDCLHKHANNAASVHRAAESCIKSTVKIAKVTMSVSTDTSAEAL

SMILES | Ki (Cannabinoid receptor 1 [1]; read-out: pKi (converted)) [nM] | Emax (Cannabinoid receptor 2 [2]; filed as agonist) [%] | Ratio Ki (Homo sapiens) | Ki (Cannabinoid receptor 2 [3]) [nM] | inhibition (Cannabinoid receptor 1 [4]) [%] | inhibition (Cannabinoid receptor 2 [5]) [%] | Ki (Cannabinoid receptor 1 [1]; read-out: Ki) [nM] | Emax (Cannabinoid receptor 2 [2]) [%] | EC50 (Cannabinoid receptor 1 [6]) [nM] | EC50 (Cannabinoid receptor 2 [7]) [nM] | Emax (Cannabinoid receptor 1 [8]) [%]
CCCCc1cc2c(O)cc(C3(CCCC)CCCCC3)cc2oc1=O | > 1000 | 65 | 79 | 12.5 | 48 | > 50 |  |  |  |  | 
CCCCCc1cc(OC)c2cc(Cc3ccccn3)c(=O)oc2c1 |  |  |  | 82.4 | > 50 | > 50 | 70.3 | 34 | 1010 | 188 | 46
